According to ChEMBL document CHEMBL1143764, “Cyclic and dimeric gluten peptide analogues inhibiting DQ2-mediated antigen presentation in celiac disease” (Bioorg Med Chem, 2007):
Active and inactive are the calls of the source. The calls are words filed in the database; no cut-off is given here. *1 amine or outer side, *2 acyl side, *3 side chain or, on linkers, in order; H or OH if unused. Where a SMILES comes first, the peptide text is derived from it. Bridges are numbered along the chain shown (N, C = ends). Side-chain parts run from the residue outwards. [ ]: non-standard residue; d: D form. The star is where a group is joined. N(prolylmethyl)Phe = O=C(CN([C@@H](Cc1ccccc1)C(=O)[*:2])[*:1])[C@@H]1CCCN1[*:3]; X1 = O=C(CCCOCCOCCOCCOCCOCCC(=O)NCCOCCOCC(=O)[*:1])NCCOCCOCC(=O)[*:2]; X2 = O=C(CCOCCOCCOCCOCCOCCOCCOCCOCCOCCOCCOCCC(=O)[*:2])[*:1]; 5FAM = O=C1OC2(c3ccc(O)cc3Oc3cc(O)ccc32)c2ccc(C(=O)*)cc21; X3 = O=C(CCOCCOCCOCCOCCOCCOCCOCCC(=O)[*:2])[*:1]

Tests used:
[1] = Binding affinity to DQ2; parameters: species or system Homo sapiens
Outline: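 Competition binding: 125I-labeled indicator peptide (30,000 cpm; 1–5 nM) plus graded unlabeled peptide incubated overnight with 70–200 nM DQ2 at 37°C, pH 5.2, with protease inhibitor cocktail. Bound separated from free on Sephadex G-50 spin columns; radioactivity counted; IC50 as competitor level halving indicator binding, from three 3-fold titration experiments.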

T-cell = assay: Inhibition of P28 TCL2 T cell proliferation assessed as incorporation of [3H]-thymidine in presence of 10 uM antigen peptide; format: functional, cell-based; settings: Homo sapiens
Outline: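 HLA-DR3/DQ2 homozygous EBV B-lymphoblastoid cells (VAVY or CD114), fixed with 1% paraformaldehyde or 0.05% glutaraldehyde, peptide-loaded overnight at 2×10^6 cells/ml. Next day at 1×10^6/ml, duplicates, mixed with equal volume of P28 TCL2 T cells; 37°C, 5% CO2, 48 h. [3H]thymidine added, further 12–16 h, scintillation counting.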

Homo sapiens = organism: Homo sapiens; assay: Binding affinity to recombinant DQ2 at pH 7.3 by fluorescent-conjugated peptide exchange assay
Outline: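 Recombinant soluble DQ2 with N-terminally fused gliadin epitope, cleaved with ~2% w/w thrombin in PBS pH 7.3, 0°C, 2 h. 4.7 μM DQ2 with 0.185 μM fluorescein-labeled peptide (25:1), 37°C, 5 h, final pH 7.3. HPSEC with fluorescence (ex 495/em 520 nm); bound peptide as percent of total; mean of two experiments.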

SMILES | IC50 [1] [nM] | Activity (T-cell) | Activity (Homo sapiens)
CC(C)C[C@@H]1NC(=O)CNC(=O)CNC(=O)CNC(=O)CNC(=O)[C@H](N)CSSC[C@H](C(=O)O)NC(=O)CNC(=O)CNC(=O)[C@H](Cc2ccc(O)cc2)NC(=O)[C@@H]2CCCN2C(=O)[C@H](CC(C)C)NC(=O)[C@H](CCC(=O)O)NC(=O)[C@@H]2CCCN2C(=O)[C@H](CCC(N)=O)NC(=O)[C@@H]2CCCN2C(=O)[C@H](Cc2ccccc2)NC(=O)[C@@H]2CCCN2C(=O)[C@H](CCC(N)=O)NC1=O | 3100 | Dose-dependent effect | 
CC(C)C[C@H](NC(=O)c1ccc2c(c1)C(=O)OC21c2ccc(O)cc2Oc2cc(O)ccc21)C(=O)N[C@@H](CCC(=O)O)C(=O)N[C@@H](CC(C)C)C(=O)N[C@@H](CCC(N)=O)C(=O)N1CCC[C@H]1C(=O)CN[C@@H](Cc1ccccc1)C(=O)N1CCC[C@H]1C(=O)N[C@@H](CCC(=O)O)C(=O)N1CCC[C@H]1C(=O)N[C@@H](CCC(=O)O)C(=O)N[C@H]1CCCCNC(=O)COCCOCCNC(=O)CCOCCOCCOCCOCCOCCCC(=O)NCCOCCOCC(=O)NCCCC[C@@H](C(=O)N2CCC[C@H]2C(=O)N[C@@H](Cc2ccc(O)cc2)C(=O)O)NC(=O)[C@H](CCC(=O)O)NC(=O)[C@@H]2CCCN2C(=O)[C@H](CCC(=O)O)NC(=O)[C@@H]2CCCN2C(=O)[C@H](Cc2ccc(O)cc2)NC(=O)[C@@H]2CCCN2C1=O (H-[N(prolylmethyl)Phe]([Gln-Leu-Glu-Leu-5FAM])PEPEKPYPEPEKPY-OH; linker 6-13 via X1) | 300 | Dose-dependent effect | Active
CC(C)C[C@@H]1NC(=O)CNC(=O)CNC(=O)[C@H](N)CSSC[C@H](C(=O)O)NC(=O)CNC(=O)CNC(=O)[C@H](Cc2ccc(O)cc2)NC(=O)[C@@H]2CCCN2C(=O)[C@H](CC(C)C)NC(=O)[C@H](CCC(=O)O)NC(=O)[C@@H]2CCCN2C(=O)[C@H](CCC(N)=O)NC(=O)[C@@H]2CCCN2C(=O)[C@H](Cc2ccccc2)NC(=O)[C@@H]2CCCN2C(=O)[C@H](CCC(N)=O)NC1=O | 2000 | Dose-dependent effect | 
CC(C)C[C@@H]1NC(=O)CNC(=O)CNC(=O)CNC(=O)CNC(=O)CNC(=O)CNC(=O)[C@H](N)CSSC[C@H](C(=O)O)NC(=O)CNC(=O)CNC(=O)[C@H](Cc2ccc(O)cc2)NC(=O)[C@H]2CCCN2C(=O)[C@H](CC(C)C)NC(=O)[C@H](CCC(=O)O)NC(=O)[C@@H]2CCCN2C(=O)[C@H](CCC(N)=O)NC(=O)[C@@H]2CCCN2C(=O)[C@H](Cc2ccccc2)NC(=O)[C@@H]2CCCN2C(=O)[C@H](CCC(N)=O)NC1=O | 4200 | Dose-dependent effect | 
CC(C)C[C@H](NC(=O)c1ccc2c(c1)C(=O)OC21c2ccc(O)cc2Oc2cc(O)ccc21)C(=O)N[C@@H](CCC(=O)O)C(=O)N[C@@H](CC(C)C)C(=O)N[C@@H](CCC(N)=O)C(=O)N1CCC[C@H]1C(=O)CN[C@@H](Cc1ccccc1)C(=O)N1CCC[C@H]1C(=O)N[C@@H](CCC(=O)O)C(=O)N1CCC[C@H]1C(=O)N[C@@H](CCC(=O)O)C(=O)N[C@H]1CCCCNC(=O)CCOCCOCCOCCOCCOCCC(=O)CNCCCC[C@@H](C(=O)N2CCC[C@H]2C(=O)N[C@@H](Cc2ccc(O)cc2)C(=O)O)NC(=O)[C@H](CCC(=O)O)NC(=O)[C@@H]2CCCN2C(=O)[C@H](CCC(=O)O)NC(=O)[C@@H]2CCCN2C(=O)[C@H](Cc2ccc(O)cc2)NC(=O)[C@@H]2CCCN2C1=O | 200 | Dose-dependent effect | Active
CC(=O)N[C@H]1CCCCNC(=O)CCOCCOCCOCCOCCOCCOCCOCCOCCOCCOCCOCCC(=O)NCCCC[C@@H](C(=O)N[C@@H](CCC(=O)O)C(=O)N[C@@H](CC(C)C)C(=O)N2CCC[C@H]2C(=O)N[C@@H](Cc2ccc(O)cc2)C(=O)O)NC(=O)[C@H](CCC(=O)O)NC(=O)[C@@H]2CCCN2C(=O)[C@H](Cc2ccccc2)NC(=O)[C@@H]2CCCN2C(=O)[C@H](CCC(N)=O)NC1=O (Ac-KQPFPEKELPY-OH; linker 1-7 via X2) | 800 | Dose-dependent effect | 
CC(=O)N[C@H]1CCCCNC(=O)CCOCCOCCOCCOCCOCCOCCOCCC(=O)NCCCC[C@@H](C(=O)N[C@@H](CCC(=O)O)C(=O)N[C@@H](CC(C)C)C(=O)N2CCC[C@H]2C(=O)N[C@@H](Cc2ccc(O)cc2)C(=O)O)NC(=O)[C@H](CCC(=O)O)NC(=O)[C@@H]2CCCN2C(=O)[C@H](Cc2ccccc2)NC(=O)[C@@H]2CCCN2C(=O)[C@H](CCC(N)=O)NC1=O (Ac-KQPFPEKELPY-OH; linker 1-7 via X3) | 600 | Dose-dependent effect | 
